Laboratory results: PMC7684530 (European Journal of Medicinal Chemistry, 2020)
“Also recorded” adds a separate entry of the source.

Assays:
PqsR [1] = biological target: T1, PqsR (Pseudomonas aeruginosa, UniProt Q9I4X0); assay: PqsR bioreporter assay; assay type: cell-based, Pseudomonas aeruginosa PAO1-L; settings: for activity: read-out: IC50 value in PAO1-L
T1 sequence (Q9I4X0 1-332): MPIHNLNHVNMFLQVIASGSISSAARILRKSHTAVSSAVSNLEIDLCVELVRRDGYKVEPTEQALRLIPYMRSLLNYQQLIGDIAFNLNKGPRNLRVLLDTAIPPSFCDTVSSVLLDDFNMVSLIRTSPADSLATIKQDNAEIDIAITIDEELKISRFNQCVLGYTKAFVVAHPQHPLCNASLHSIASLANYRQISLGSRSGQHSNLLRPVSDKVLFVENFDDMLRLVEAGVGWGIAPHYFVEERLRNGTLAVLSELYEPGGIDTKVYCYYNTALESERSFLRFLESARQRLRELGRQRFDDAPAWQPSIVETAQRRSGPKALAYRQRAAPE
How it was run: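 Dose-response of the PAO1-L mCTX:PpqsA-lux reporter. Ten compound concentrations in LB came from two tenfold dilution series and were mixed 1:1 with PAO1-L diluted to OD600 0.02, giving final 31.6 μM to 1 nM, in triplicate. The plate was kinetically read at 37 °C over 24 h for OD600 and luminescence every 30 min. Values were taken at the luminescence peak (8–9 h), and log concentration was plotted against RLU/OD600.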

PqsR [2] = biological target: T1, PqsR; assay: 10 μM spot test in the PAO1-L mCTX:PpqsA-lux bioreporter; assay type: cell-based, Pseudomonas aeruginosa PAO1-L; settings: 10 μM ligand concentration
How it was run: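 Single-concentration screen of the PAO1-L mCTX:PpqsA-lux strain in LB. The reporter was grown overnight at 37 °C to OD600 2.0–3.0 and diluted to OD600 0.02. A 20 μM compound solution in LB was mixed 1:1 with the cells (final 10 μM) in at least three wells. OD600 and luminescence were read every 30 min at 37 °C over 24 h. Activity (luminescence/OD600) was taken at the luminescence peak and compared with the DMSO control.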

[3] = test system: A549 lung epithelial cells; assay: Cytotoxicity; assay type: cell-based, human; settings: 0.1 to 100 μM, 16 h
[4] = Solubility in the cytotoxicity test buffer; assay type: physicochemical; settings: this concentration = 100 μM

activity (PqsR [1]) [%] | activity when screened at 10 μM (in words) (PqsR [2]) | Compound | further results
> 50 | – | CC1CCN(c2ncc(Cn3cnc4ccc(Cl)cc4c3=O)s2)CC1 [Compound 27, 6-Chloro-3-((2-(4-methylpiperidin-1-yl)thiazol-5-yl)methyl)quinazolin-4-(3H)-one] | –
> 50 | inactive | O=c1c2cc(Cl)ccc2ncn1Cc1csc(-c2ccc([N+](=O)[O-])cc2)n1 [Compound 23, 6-Chloro-3-((2-(4-nitrophenyl)thiazol-4-yl)methyl)quinazolin-4(3H)-one] | –
> 50 | – | COCCNc1ncc(Cn2cnc3ccc(Cl)cc3c2=O)s1 [Compound 31, 6-Chloro-3-((2-((2-methoxyethyl)amino)thiazol-5-yl)methyl)quinazolin-4-(3H)-one] | –
> 50 | – | CN(CCO)c1ncc(Cn2cnc3ccc(Cl)cc3c2=O)s1 [Compound 29, 6-Chloro-3-((2-(2-hydroxyethyl(methyl)amino)thiazol-5-yl)methyl)quinazolin-4-(3H)-one] | –
> 50 | inactive; also recorded: inactivity | CC(C)c1ncc(Cn2cnc3ccc(Cl)cc3c2=O)s1 [Compound 35, 6-Chloro-3-((2-isopropylthiazol-5-yl)methyl)quinazolin-4(3H)-one] | –
> 50 | – | Cc1nc(Cn2cnc3ccc(Cl)cc3c2=O)cs1 [Compound 8, 6-Chloro-3-((2-methylthiazol-4-yl)methyl)quinazolin-4(3H)-one] | –
> 50 | – | N#CCc1nc(Cn2cnc3ccc(Cl)cc3c2=O)cs1 [Compound 11, 2-(4-((6-Chloro-4-oxoquinazolin-3(4H)-yl)methyl)thiazol-2-yl)acetonitrile] | –
> 50 | – | O=c1c2cc(Cl)ccc2ncn1Cc1cnc(NC2CCCCC2)s1 [Compound 28, 6-Chloro-3-((2-(cyclohexylamino)thiazol-5-yl)methyl)quinazolin-4-(3H)-one] | –
– | inactive; also recorded: inactivity | CC(C)c1noc(Cn2cnc3ccc(Cl)cc3c2=O)n1 [Compound 7] | –
> 50 | – | CCc1nc(Cn2cnc3ccc(Cl)cc3c2=O)cs1 [Compound 10, 6-Chloro-3-((2-ethylthiazol-4-yl)methyl)quinazolin-4(3H)-one] | –
– | – | CC(C)(C)c1nc(Cn2cnc3ccc(Cl)cc3c2=O)cs1 [Compound 12, 3-((2-(Tert-butyl)thiazol-4-yl)methyl)-6-chloroquinazolin-4(3H)-one] | activity in PAO1-L compared with 32 (PqsR [1]; ratio of IC50 values, strain PAO1-L): seven-fold stronger activity
> 50 | – | O=c1c2cc(Cl)ccc2ncn1Cc1csc(C(F)(F)F)n1 [Compound 9, 6-Chloro-3-((2-(trifluoromethyl)thiazol-4-yl)methyl)quinazolin-4(3H)-one] | –
– | – | CCCCCc1nc(Cn2cnc3ccc(Cl)cc3c2=O)cs1 [Compound 18, 6-Chloro-3-((2-pentylthiazol-4-yl)methyl)quinazolin-4(3H)-one] | cytotoxic concentration (no significant toxicity up to; LD50 not reached) [3]: > 100 µM; solubility in the test buffer [4]: neither compound was fully soluble above this concentration
> 50 | – | CCCCNc1ncc(Cn2cnc3ccc(Cl)cc3c2=O)s1 [Compound 30, 3-((2-(Butylamino)thiazol-5-yl)methyl)-6-chloroquinazolin-4(3H)-one] | –
> 50 | inactive | CCCCCc1nc(Cn2cnc3cc(Cl)ccc3c2=O)cs1 [Compound 33, 7-Chloro-3-((2-pentylthiazol-4-yl)methyl)quinazolin-4(3H)-one] | –
> 50 | inactive | NC(N)=Nc1nc(Cn2cnc3ccc(Cl)cc3c2=O)cs1 [Compound 26, 2-(4-((6-Chloro-4-oxoquinazolin-3(4H)-yl)methyl)thiazol-2-yl)guanidine] | –
> 50 | no inhibition | COCCNc1nc(Cn2cnc3ccc(Cl)cc3c2=O)cs1 [Compound 24, 6-Chloro-3-((2-((2-methoxyethyl)amino)thiazol-4-yl)methyl)quinazolin-4(3H)-one] | –
– | – | CCCCCCc1nc(Cn2cnc3ccc(Cl)cc3c2=O)cs1 [Compound 19, 6-Chloro-3-((2-hexylthiazol-4-yl)methyl)quinazolin-4(3H)-one] | cytotoxic concentration (no significant toxicity up to; LD50 not reached) [3]: > 100 µM; solubility in the test buffer [4]: neither compound was fully soluble above this concentration

Compound | activity (PqsR [1]) [%] | activity when screened at 10 μM (in words) (PqsR [2]) | further results
O=c1c2cc(Cl)ccc2ncn1Cc1cnc(Cl)s1 [Compound 34, 6-Chloro-3-((2-chlorothiazol-5-yl)methyl)quinazolin-4(3H)-one] | > 50 | – | –
